Laboratory results from ChEMBL document CHEMBL2203262, “The design and synthesis of indazole and pyrazolopyridine based glucokinase activators for the treatment of type 2 diabetes mellitus” (Bioorg Med Chem Lett, 2012).
≈ marks a conversion by molar mass, not a printed value.

Experiments:
[1] = Passive permeability of the compound in dog RRCK cells; assay type: ADME, cell-based, Canis lupus familiaris, MDCKII-LE; conditions: MDCK, read-out: permeability
Outline: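 Passive permeability measured in the RRCK cell line; reported as 10^-6 cm/s.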

[2] = Kinetic solubility of the compound; assay type: physicochemical; conditions: read-out: Kinetic_solubility
[3] = Intrinsic clearance of the compound in human liver microsomes; assay type: ADME, Microsome; conditions: read-out: CLH
Outline: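 Human liver microsomal stability; intrinsic clearance expressed as ml/min/kg.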

Hexokinase-4 [4] = molecular target: T1, Hexokinase-4 (Homo sapiens, UniProt P35557); experiment: Activation of recombinant human glucokinase assessed measuring rate of glucose 6-phosphate formation using G6PDH/NADP coupling
T1 sequence (P35557 whole entry): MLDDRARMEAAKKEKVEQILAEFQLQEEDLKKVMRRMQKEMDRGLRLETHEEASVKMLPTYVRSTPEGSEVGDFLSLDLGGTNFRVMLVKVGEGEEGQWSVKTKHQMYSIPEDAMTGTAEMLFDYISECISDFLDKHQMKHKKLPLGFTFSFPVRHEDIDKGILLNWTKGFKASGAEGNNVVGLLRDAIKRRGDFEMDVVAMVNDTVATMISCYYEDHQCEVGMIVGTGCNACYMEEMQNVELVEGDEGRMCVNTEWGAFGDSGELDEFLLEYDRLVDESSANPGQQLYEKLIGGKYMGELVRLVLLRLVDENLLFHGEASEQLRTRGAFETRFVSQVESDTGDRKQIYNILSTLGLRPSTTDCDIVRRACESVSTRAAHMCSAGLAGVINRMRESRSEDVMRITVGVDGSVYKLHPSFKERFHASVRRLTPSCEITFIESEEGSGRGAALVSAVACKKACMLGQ

[5] = Lipophilicity, log D of the compound by shake flask method; assay type: physicochemical; conditions: octanol/water
Rattus norvegicus [6] = experiment: Toxicity in Sprague-Dawley rat assessed as hypoglycemia at 10 to 250 mg/kg, po; assay type: organism-based; parameters: dose 10-250 mg/kg, route oral; conditions: in vivo
Outline: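 Oral glucose tolerance test in overnight-fasted Sprague-Dawley rats. Single oral dose of 10–250 mg/kg (suspension in 30% sulfobutylether/water) given at t = −60 min, then 2 g/kg glucose orally at t = 0. Hypoglycemia defined as blood glucose <60 mg/dL. n = 7/group.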

Rattus norvegicus [7] = experiment: Antidiabetic activity in Sprague-Dawley rat assessed as reduction of plasma glucose AUC excursion at 250 mg/kg, po by oral glucose tolerance test; assay type: functional; parameters: scale not given: the % may be the effect or the level left
Outline: (§1)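 Sprague-Dawley rats fasted overnight, dosed orally at t = −60 min with 10, 25, 100 or 250 mg/kg as suspension in 30% sulfobutylether/water. Oral glucose challenge 2 g/kg at t = 0 min.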

Rattus norvegicus [8] = experiment: Antidiabetic activity in po dosed Sprague-Dawley rat assessed as reduction of plasma glucose AUC excursion by oral glucose tolerance test; assay type: functional, organism-based; outline: as §1
[9] = Fraction unbound in human plasma; assay type: ADME, cell-free
[10] = Fraction unbound in rat plasma; assay type: ADME, cell-free
[11] = Drug excretion in Wistar-Han rat urine at 1 mg/kg, iv; assay type: ADME, organism-based; parameters: dose 1 mg/kg, route intravenous; conditions: read-out: Drug excretion
[12] = Oral bioavailability in Wistar-Han rat at 5 mg/kg; assay type: ADME, organism-based; conditions: in vivo
[13] = AUC in Wistar-Han rat at 5 mg/kg, po; assay type: ADME, organism-based; parameters: dose 5 mg/kg, route oral; conditions: plasma
Outline: (§2)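 Pharmacokinetics in Wistar-Han rats, n = 3 animals per group. Intravenous dosing was at 1 mg/kg, and oral dosing was at 5 mg/kg. Plasma AUC, Cmax, t1/2, clearance, Vdss and oral bioavailability were derived. Urine was collected after the i.v. dose to assess renal excretion.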

[14] = Half life in Wistar-Han rat at 5 mg/kg, po; assay type: ADME, organism-based; parameters: dose 5 mg/kg, route oral; conditions: in vivo
[15] = Cmax in Wistar-Han rat at 5 mg/kg, po; assay type: ADME, organism-based; parameters: dose 5 mg/kg, route oral; conditions: in vivo
[16] = Clearance in Wistar-Han rat at 1 mg/kg, iv; assay type: ADME, organism-based; parameters: dose 1 mg/kg, route intravenous; conditions: in vivo
Outline: (§3)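 Wistar-Han rats, n = 3 animals/group. Single intravenous dose of 1 mg/kg; plasma pharmacokinetic parameters determined.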

[17] = Volume of distribution at steady state in Wistar-Han rat at 1 mg/kg, iv; assay type: ADME, organism-based; parameters: dose 1 mg/kg, route intravenous; conditions: in vivo, read-out: Vdss; outline: as §3
[18] = Half life in Wistar-Han rat at 1 mg/kg, iv; assay type: ADME, organism-based; parameters: dose 1 mg/kg, route intravenous; conditions: in vivo; outline: as §3
[19] = AUC in Wistar-Han rat at 1 mg/kg, iv; assay type: ADME, organism-based; parameters: dose 1 mg/kg, route intravenous; conditions: plasma; outline: as §2
[20] = Cmax in Wistar-Han rat at 1 mg/kg, iv; assay type: ADME, organism-based; parameters: dose 1 mg/kg, route intravenous; conditions: in vivo; outline: as §3
[21] = molecular target: Voltage-gated inwardly rectifying potassium channel KCNH2 (Homo sapiens, UniProt Q12809); experiment: Inhibition of human ERG by patch clamp assay
[22] = Genotoxicity in micronucleus
INS1 = experiment: Increase of glucose-stimulated insulin secretion in rat INS-1 cells
Salmonella typhimurium = experiment: Genotoxicity in Salmonella typhimurium by Ames test; assay type: toxicity, organism-based; conditions: salmonella enterica subsp. enterica serovar typhimurium
Hexokinase-4 [23] = molecular target: T2, Hexokinase-4 (Rattus norvegicus, UniProt P17712); experiment: Activation of recombinant rat glucokinase assessed measuring rate of glucose 6-phosphate formation using G6PDH/NADP coupling
T2 sequence (P17712 whole entry): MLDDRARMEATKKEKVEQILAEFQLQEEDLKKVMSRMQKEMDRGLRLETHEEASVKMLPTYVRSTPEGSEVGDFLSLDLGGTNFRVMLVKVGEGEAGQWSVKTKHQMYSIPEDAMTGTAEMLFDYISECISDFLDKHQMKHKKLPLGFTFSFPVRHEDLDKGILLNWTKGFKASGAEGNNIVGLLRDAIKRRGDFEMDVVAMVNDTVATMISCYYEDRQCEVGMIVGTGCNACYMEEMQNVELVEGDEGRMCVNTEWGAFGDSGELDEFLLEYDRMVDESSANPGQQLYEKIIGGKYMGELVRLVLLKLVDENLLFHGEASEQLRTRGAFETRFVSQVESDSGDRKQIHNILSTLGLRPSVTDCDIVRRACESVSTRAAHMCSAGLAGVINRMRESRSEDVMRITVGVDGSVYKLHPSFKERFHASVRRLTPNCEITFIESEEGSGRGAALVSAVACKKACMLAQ
Outline: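 Recombinant rat glucokinase; glucose 6-phosphate formation rate followed by G6PDH/NADP coupling. Matrix format: activator at 22 concentrations (0 to 100 µM range as printed) × 16 glucose concentrations (0 to 100 mM). Nonessential activator model fitted; EC50 = concentration giving half-maximal reduction in glucose Km.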

Voltage-gated inwardly rectifying potassium channel KCNH2, sequence (Q12809 whole entry): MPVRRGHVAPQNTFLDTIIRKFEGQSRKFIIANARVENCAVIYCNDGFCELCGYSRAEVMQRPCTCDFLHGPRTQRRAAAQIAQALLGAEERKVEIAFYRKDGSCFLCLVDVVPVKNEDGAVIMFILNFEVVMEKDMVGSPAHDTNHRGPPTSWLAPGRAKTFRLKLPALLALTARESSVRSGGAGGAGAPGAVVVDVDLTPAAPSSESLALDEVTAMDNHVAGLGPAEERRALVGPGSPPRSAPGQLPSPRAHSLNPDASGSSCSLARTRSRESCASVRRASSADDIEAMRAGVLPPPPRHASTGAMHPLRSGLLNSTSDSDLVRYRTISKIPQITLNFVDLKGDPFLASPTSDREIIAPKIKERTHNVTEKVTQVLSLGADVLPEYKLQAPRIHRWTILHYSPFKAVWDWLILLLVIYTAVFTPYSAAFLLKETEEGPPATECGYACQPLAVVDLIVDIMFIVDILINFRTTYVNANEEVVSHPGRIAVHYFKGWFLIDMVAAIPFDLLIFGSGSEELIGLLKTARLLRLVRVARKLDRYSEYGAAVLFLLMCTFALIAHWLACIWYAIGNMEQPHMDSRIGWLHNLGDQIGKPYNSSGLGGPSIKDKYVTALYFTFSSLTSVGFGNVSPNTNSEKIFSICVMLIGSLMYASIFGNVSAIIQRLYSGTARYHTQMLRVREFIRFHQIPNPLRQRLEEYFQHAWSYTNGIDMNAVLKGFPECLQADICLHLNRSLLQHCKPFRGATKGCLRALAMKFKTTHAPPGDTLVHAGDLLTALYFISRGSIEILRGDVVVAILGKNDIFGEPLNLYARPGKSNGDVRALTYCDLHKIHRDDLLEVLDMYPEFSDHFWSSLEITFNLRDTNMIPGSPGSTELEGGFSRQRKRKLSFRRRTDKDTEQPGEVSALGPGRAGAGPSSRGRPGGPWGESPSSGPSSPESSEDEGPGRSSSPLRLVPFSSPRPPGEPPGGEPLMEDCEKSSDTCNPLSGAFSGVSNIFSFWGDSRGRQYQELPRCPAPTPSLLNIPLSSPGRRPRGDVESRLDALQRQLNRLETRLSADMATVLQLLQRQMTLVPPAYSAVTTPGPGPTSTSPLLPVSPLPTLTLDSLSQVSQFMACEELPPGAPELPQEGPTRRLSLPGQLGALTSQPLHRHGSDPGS

## CCS(=O)(=O)c1ccc(Oc2cc(C(=O)Nc3cnc(C)cn3)cc3nn(C)cc23)cc1
[1]
  Papp: 10.6 ×10⁻⁶ cm/s
[2]
  solubility kinetic: 69 µM (≈ 31.2 µg/mL)
[3]
  CLint scaled: < 8 mL/min/kg
Hexokinase-4 [4]
  EC50: 980 nM

## Cc1cnc(NC(=O)c2cc(Oc3cnc(C(=O)N(C)C)cn3)c3cn(C)nc3c2)cn1
[1]
  Papp: 20.8 ×10⁻⁶ cm/s
[2]
  solubility kinetic: 192 µM (≈ 83 µg/mL)
[5]
  logD: 0.83
[3]
  CLint scaled: < 8.5 mL/min/kg
Hexokinase-4 [4]
  EC50: 990 nM

## CNS(=O)(=O)c1ccc(Oc2cc(C(=O)Nc3cnc(C)cn3)cc3nn(C)cc23)cc1
[2]
  solubility kinetic: 27 µM (≈ 12.2 µg/mL)
[3]
  CLint scaled: < 8.6 mL/min/kg

## Cc1cnc(NC(=O)c2cc(Oc3cnc(C(=O)N(C)C)c(F)c3)c3cn(C)nc3c2)cn1
[1]
  Papp: 20.2 ×10⁻⁶ cm/s
[2]
  solubility kinetic: 328 µM (≈ 147 µg/mL)
[3]
  CLint scaled: < 8 mL/min/kg
Hexokinase-4 [4]
  EC50: 400 nM

## CCn1cc2c(Oc3ccc(S(C)(=O)=O)cc3)cc(C(=O)Nc3cnc(C)cn3)cc2n1
[1]
  Papp: 13.4 ×10⁻⁶ cm/s
[2]
  solubility kinetic: 2.1 µM (≈ 0.948 µg/mL)
[3]
  CLint scaled: < 8 mL/min/kg
Hexokinase-4 [4]
  EC50: 770 nM

## CCn1cc2c(Oc3cnc(C(=O)N(C)C)c(F)c3)cc(C(=O)Nc3cnc(C)cn3)cc2n1
[1]
  Papp: 13.8 ×10⁻⁶ cm/s
[2]
  solubility kinetic: 367 µM (≈ 170 µg/mL)
[5]
  logD: 1.8
[3]
  CLint scaled: 10.4 mL/min/kg
Hexokinase-4 [4]
  EC50: 230 nM

## Cc1cnc(NC(=O)c2cc(Oc3ccc(S(C)(=O)=O)cc3)c3cn(C4CC4)nc3c2)cn1
[1]
  Papp: 15.5 ×10⁻⁶ cm/s
[2]
  solubility kinetic: 0.5 µM (≈ 0.232 µg/mL)
[3]
  CLint scaled: < 8 mL/min/kg
Hexokinase-4 [4]
  EC50: 2030 nM

## CCCn1cc2c(Oc3ccc(S(C)(=O)=O)cc3)cc(C(=O)Nc3cnc(C)cn3)cc2n1
[1]
  Papp: 14.2 ×10⁻⁶ cm/s
[2]
  solubility kinetic: 2.3 µM (≈ 1.07 µg/mL)
[3]
  CLint scaled: < 8 mL/min/kg
Hexokinase-4 [4]
  EC50: 310 nM

## Cc1cnc(NC(=O)c2cc(Oc3ccc(S(C)(=O)=O)cc3)c3cn(C)nc3c2)cn1
[1]
  Papp: 20.4 ×10⁻⁶ cm/s
[2]
  solubility kinetic: 454 µM (≈ 199 µg/mL)
[3]
  CLint scaled: < 8 mL/min/kg
Hexokinase-4 [4]
  EC50: 1930 nM

## Cc1cnc(NC(=O)c2cc(Oc3ccc(C(=O)N(C)C)cc3)c3cn(C)nc3c2)cn1
[1]
  Papp: 14.6 ×10⁻⁶ cm/s
[2]
  solubility kinetic: 351 µM (≈ 151 µg/mL)
[3]
  CLint scaled: 12.3 mL/min/kg

## Cc1cnc(NC(=O)c2cc(Oc3cnc(C(=O)N(C)C)cn3)c3cc(C)oc3c2)cn1
[5]
  logD: 2.16
[3]
  CLint scaled: < 8 mL/min/kg

## Cc1cnc(NC(=O)c2cc(Oc3ccc(S(N)(=O)=O)cc3)c3cn(C)nc3c2)cn1
Hexokinase-4 [4]
  EC50: 2320 nM

## Cc1cnc(NC(=O)c2cc(Oc3cnc(C(=O)N(C)C)cn3)c3cc(C)nn3c2)cn1
[1]
  Papp: 17 ×10⁻⁶ cm/s
[2]
  solubility kinetic: 123 µM (≈ 53.2 µg/mL)
[5]
  logD: 1.87
[3]
  CLint scaled: 13.7 mL/min/kg
Hexokinase-4 [4]
  EC50: 620 nM

## Cc1cnc(NC(=O)c2cc(Oc3ccc(S(=O)(=O)N(C)C)cc3)c3cn(C)nc3c2)cn1
[1]
  Papp: 13.6 ×10⁻⁶ cm/s
[2]
  solubility kinetic: 134 µM (≈ 62.5 µg/mL)
[3]
  CLint scaled: < 8 mL/min/kg
Hexokinase-4 [4]
  EC50: 440 nM

## CCn1cc2c(Oc3cnc(C(=O)N4CCC4)c(F)c3)cc(C(=O)Nc3cnc(C)cn3)cc2n1
Rattus norvegicus [6]
  Activity: Non-toxic
Rattus norvegicus [7]
  Activity: 22%
Rattus norvegicus [8]
  Activity: Dose-dependent effect
[9]
  fraction unbound: 0.2
[10]
  fraction unbound: 0.18
[11]
  dose excreted: < 1%
[12]
  bioavailability: 69%
[13]
  AUC: 5440 ng·h/mL
[14]
  half-life: 2.6 h
[15]
  Cmax: 1490 ng/mL
[16]
  clearance: 10.5 mL/min/kg
[17]
  Vd: 0.61 L/kg
[18]
  half-life: 1 h
[19]
  AUC: 1580 ng·h/mL
[20]
  Cmax: 1820 ng/mL
[21]
  IC50: > 300000 nM
[22]
  Activity: Non-toxic
INS1
  EC50: 170 nM
Salmonella typhimurium
  Activity: Non-toxic
Hexokinase-4 [23]
  EC50: 350 nM
[1]
  Papp: 16.3 ×10⁻⁶ cm/s
[2]
  solubility kinetic: 84.8 µM (≈ 40.3 µg/mL)
[5]
  logD: 2.01
[3]
  CLint scaled: < 8 mL/min/kg
Hexokinase-4 [4]
  EC50: 120 nM

## Cc1cnc(NC(=O)c2cc(Oc3cnc(C(=O)N4CCC4)c(F)c3)c3cn(C)nc3c2)cn1
[1]
  Papp: 11.9 ×10⁻⁶ cm/s
[2]
  solubility kinetic: 70 µM (≈ 32.3 µg/mL)
[3]
  CLint scaled: < 8 mL/min/kg
Hexokinase-4 [4]
  EC50: 340 nM

## Cc1cnc(NC(=O)c2cc(Oc3cnc(C(=O)N(C)C)nc3)c3cn(C)nc3c2)cn1
[1]
  Papp: 11.5 ×10⁻⁶ cm/s
[2]
  solubility kinetic: 446 µM (≈ 193 µg/mL)
[3]
  CLint scaled: < 8 mL/min/kg
Hexokinase-4 [4]
  EC50: 910 nM

## Cc1cnc(NC(=O)c2cc(Oc3ccc(S(=O)(=O)C4CC4)cc3)c3cn(C)nc3c2)cn1
[1]
  Papp: 17.8 ×10⁻⁶ cm/s
[2]
  solubility kinetic: 73 µM (≈ 33.8 µg/mL)
[3]
  CLint scaled: < 8 mL/min/kg
Hexokinase-4 [4]
  EC50: 510 nM

## Cc1cnc(NC(=O)c2cc(Oc3ccc(S(C)(=O)=O)cc3)c3cn(CCO)nc3c2)cn1
[1]
  Papp: 6.3 ×10⁻⁶ cm/s
[2]
  solubility kinetic: 24.4 µM (≈ 11.4 µg/mL)
[3]
  CLint scaled: < 8.9 mL/min/kg
Hexokinase-4 [4]
  EC50: 1540 nM
